Series [1] can be described thus: Volume of distribution at steady state in Sprague-Dawley rat at 2 mg/kg, iv by LC/MS/MS analysis. Type of series: ADME, organism-based. To be noted: in vivo, read-out: Vdss. The essentials: (§1)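 Male Sprague-Dawley rats, 4 per group, dosed once orally at 10 mg/kg or intravenously at 2 mg/kg. Blood taken from the saphenous vein for plasma. Drug levels measured by LC-MS-MS, with parameters derived by noncompartmental analysis.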

Series [2] addresses T1, Poly [ADP-ribose] polymerase 1 (Homo sapiens, UniProt P09874). Description: Inhibition of PARP-1 in human SKOV3 cells assessed as decrease in MCM5 protein expression level at 2.5 to 10 uM incubated for 48 hrs by western blot analysis. Type of series: cell-based. The settings on record: SK-OV-3, dose 2.5-10 µM. In outline:
(§2)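 SK-OV-3 cells were grown in McCOY's 5A, seeded in 6-well plates and treated for 48 h. Lysate proteins were separated by 8-15 % SDS-PAGE and transferred to PVDF membranes. Membranes were blocked in 5 % nonfat milk, probed with primary antibody overnight at 4 °C and with HRP secondary antibody for 1 h at room temperature, then detected by enhanced chemiluminescence. Images are representative of 3 independent experiments.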

Series [3] relates to SK-OV-3. Description: Antiproliferative activity against human SK-OV-3 cells assessed as cell growth inhibition incubated for 48 hrs by MTT assay. The settings on record: SK-OV-3, 48 h. It is filed as functional, cell-based. In outline: (§3)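 Cells seeded in 96-well plates and exposed to compounds for 48 h; viability read by MTT. Each experiment repeated three times. SK-OV-3 grown in McCOY's 5A, Bel-7402 and HL-7702 in RPMI-1640, HepG2 in DMEM, Caco-2 in MEM.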
For orientation: Tetrazolium assays rely on reduction of a dye to a coloured formazan, in cell work by metabolically active cells.

The nature of series [4]: Subacute toxicity in SPF Kunming mouse assessed as change in body weight at 1000 mg/kg, po administered for 14 days and measured on day 14. It is filed as organism-based. The settings on record: in vivo, 336 h, time 14 day. The essentials: (§4)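 Twenty SPF Kunming mice (18 - 22 g), half male and half female, randomised into 2 groups of 5 males + 5 females. Treated group dosed orally at 1000 mg/kg once daily for 14 days. Death, clinical signs and body weight monitored. After 14 days: isoflurane anaesthesia, decapitation, tissues collected for H&E histology.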

A short description of series [5]: Subacute toxicity in SPF Kunming mouse assessed as clinical changes at 1000 mg/kg, po administered for 14 days and measured on day 14. It is filed as organism-based. To be noted: in vivo, 336 h, time 14 day. In outline: as §4
For series [6], the target named is T1, Poly [ADP-ribose] polymerase 1. The series can be described thus: Inhibition of human recombinant GST-tagged PARP-1 expressed in Escherichia coli assessed as reduction in NAD+-dependent ADP ribosylation incubated for 30 mins in presence and NAD by resazurin dye based fluorescence analysis. In general terms: Alamar Blue is a resazurin reagent that responds to reducing activity.

The next series has as its system L02. The series can be described thus: Cytotoxicity against human HL7702 cells assessed as cell growth inhibition incubated for 48 hrs by MTT assay. The settings on record: L02, 48 h. Type of series: cell-based. The essentials:
as §3

Series [7] is described as follows: Toxicity in Balb/c nude mouse xenografted with human SKOV3 cells assessed as change in body weight at 50 mg/kg, po for 21 days and measured every third day. Type of series: organism-based. To be noted: in vivo, 504 h, time 21 day. The essentials: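 Female BALB/c nu/nu mice, 6-8 weeks old, kept under SPF conditions. Each received 5×10^6 SK-OV-3 cells s.c. At 80–120 mm3 tumour volume, mice were split into four groups (n=6). […] Caliper measurement every three days; volume = X × (Y2/2).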

Series [8] relates to SK-OV-3. Description: Induction of apoptosis in human SKOV3 cells assessed as increase in caspase-3 expression at 2.5 to 10 uM incubated for 48 hrs by western blot analysis. The settings on record: dose 2.5-10 µM. Type of series: functional, cell-based.
A further series relates to Bel-7402. Description: Antiproliferative activity against human Bel-7402 cells assessed as cell growth inhibition incubated for 48 hrs by MTT assay. Type of series: functional, cell-based. The settings on record: Bel-7402, 48 h. The essentials: as §3
Series [9] relates to SK-OV-3. Description: Induction of autophagy in human SKOV3 cells transfected with GFP-LC3 assessed as increase in LC3 dot accumulation at 10 uM incubated for 48 hrs by TEM analysis. To be noted: in the assay text read “fluorescence microscopy” for “TEM analysis”. It is filed as functional, cell-based. The essentials: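 SK-OV-3 cells on glass coverslips infected with Ad-mCherry-GFP-LC3B for 24 h. Cells then treated at 10 µM for 48 h, fixed in 4% paraformaldehyde and examined by fluorescence microscopy.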

Another series concerns Caco-2. The series can be described thus: Antiproliferative activity against human Caco-2 cells assessed as cell growth inhibition incubated for 48 hrs by MTT assay. Type of series: functional, cell-based. To be noted: Caco-2, 48 h. In outline: as §3
Series [10] can be described thus: Subacute toxicity in SPF Kunming mouse assessed as change in kidney at 1000 mg/kg, po administered for 14 days by H and E staining based microscopic analysis. Type of series: organism-based. The settings on record: in vivo, 336 h, time 14 day. In outline: as §4
For series [11], the system named is SK-OV-3. Description: Induction of autophagy in human SKOV3 cells assessed as LC3-II protein expression at 10 uM incubated for 48 hrs by western blot analysis. It is filed as functional, cell-based. The essentials: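 SK-OV-3 cells in 6-well plates treated 48 h. Lysates separated by 8-15% SDS-PAGE and transferred to PVDF. Membranes blocked in 5% milk and probed overnight at 4 °C with LC3 or Beclin 1 antibodies. HRP secondary applied 1 h at room temperature; detection by ECL.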

Series [12] in a line: Acute toxicity in SPF Kunming mouse assessed as lethal dose administered orally as single dose and measured upto 14 days post drug administration. To be noted: in vivo, po, time <=14 day. In outline: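 Single oral dose groups at 0 (physiological saline blank, equal volume), 100, 500 and 1000 mg/kg. Mice housed with free access to water and food in stainless cages, 25 ± 1 °C, 12-h light/dark cycle. Survival, body weight and abnormalities recorded up to 14 days post-treatment.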

A short description of series [13]: AUC (0 to infinity) in Sprague-Dawley rat at 2 mg/kg, iv by LC/MS/MS analysis. It is filed as ADME, organism-based. Further details: route intravenous, time infinity, dose 2 mg/kg. The settings on record: in vivo.
Series [14] in a line: Half-life in Sprague-Dawley rat at 10 mg/kg, po by LC/MS/MS analysis. It is filed as ADME, organism-based. To be noted: in vivo. In outline:
as §1

Series [15] concerns SK-OV-3. Description: Induction of autophagy in human SKOV3 cells assessed as increase in formation of autophagosomes at 10 uM incubated for 48 hrs by TEM analysis. Type of series: functional, cell-based. In outline: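 SK-OV-3 cells exposed to 10 µM for 48 h, then fixed, dehydrated and resin-embedded. 200 nm sections on formvar grids, counterstained with uranyl acetate and lead citrate, imaged by transmission electron microscopy.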

Series [16] addresses T1, Poly [ADP-ribose] polymerase 1. Description: Inhibition of PARP-1 in human SKOV3 cells assessed as decrease in MCM7 protein expression level at 2.5 to 10 uM incubated for 48 hrs by western blot analysis. It is filed as cell-based. The settings on record: SK-OV-3, dose 2.5-10 µM. The essentials: as §2
Series [17] deals with SK-OV-3. The series can be described thus: Induction of autophagy in human SKOV3 cells assessed as increase in Atg-14 protein level at 10 uM incubated for 48 hrs by western blot analysis. It is filed as functional, cell-based. In outline:
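SK-OV-3 cells seeded in 6-well plates, treated 48 h. Protein lysates separated on 8-15 % SDS-PAGE and transferred to PVDF. Membranes blocked in 5 % nonfat milk, probed with primary antibody overnight at 4 °C, then secondary antibody 1 h at room temperature. Bands detected by enhanced chemiluminescence.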
Background: A western blot detects proteins with antibodies after separation by electrophoresis.

Series [18] in a line: Cmax in Sprague-Dawley rat at 10 mg/kg, po by LC/MS/MS analysis. To be noted: in vivo. Type of series: ADME, organism-based. Further details: route oral, dose 10 mg/kg. The essentials:
as §1

A short description of series [19]: Tmax in Sprague-Dawley rat at 10 mg/kg, po by LC/MS/MS analysis. It is filed as ADME, organism-based. To be noted: in vivo. The essentials: as §1
Series [20] can be described thus: Total plasma clearance in Sprague-Dawley rat at 2 mg/kg, iv by LC/MS/MS analysis. It is filed as ADME, organism-based. The essentials: as §1
The test system of series [21] is SK-OV-3. The series can be described thus: Induction of cell cycle arrest in human SKOV3 cells assessed as reduction in CDK1 expression at 2.5 to 10 uM incubated for 48 hrs by western blot analysis. Type of series: functional, cell-based. To be noted: dose 2.5-10 µM.

Results on one compound are retold here after ChEMBL document CHEMBL4765243, “Discovery of Novel Bromophenol-Thiosemicarbazone Hybrids as Potent Selective Inhibitors of Poly(ADP-ribose) Polymerase-1 (PARP-1) for Use in Cancer” (J Med Chem, 2019).

A word on the IC50: it is the concentration that gives 50% inhibition. The term LD50 denotes the dose at which mortality reaches 50%. As a reminder, the AUC is concentration integrated over time. The low end stands for low exposure, the high end for high exposure. By half-life is commonly meant the time needed for the level to fall by half in the phase considered. As a reminder, the Cmax is the peak of the concentration-time curve. What is called Tmax is the time at which the peak concentration occurs. For orientation: clearance means the rate of elimination divided by the concentration.

Structures are written as SMILES. Calls of active or inactive are those of the source.

T1 sequence (P09874 whole entry): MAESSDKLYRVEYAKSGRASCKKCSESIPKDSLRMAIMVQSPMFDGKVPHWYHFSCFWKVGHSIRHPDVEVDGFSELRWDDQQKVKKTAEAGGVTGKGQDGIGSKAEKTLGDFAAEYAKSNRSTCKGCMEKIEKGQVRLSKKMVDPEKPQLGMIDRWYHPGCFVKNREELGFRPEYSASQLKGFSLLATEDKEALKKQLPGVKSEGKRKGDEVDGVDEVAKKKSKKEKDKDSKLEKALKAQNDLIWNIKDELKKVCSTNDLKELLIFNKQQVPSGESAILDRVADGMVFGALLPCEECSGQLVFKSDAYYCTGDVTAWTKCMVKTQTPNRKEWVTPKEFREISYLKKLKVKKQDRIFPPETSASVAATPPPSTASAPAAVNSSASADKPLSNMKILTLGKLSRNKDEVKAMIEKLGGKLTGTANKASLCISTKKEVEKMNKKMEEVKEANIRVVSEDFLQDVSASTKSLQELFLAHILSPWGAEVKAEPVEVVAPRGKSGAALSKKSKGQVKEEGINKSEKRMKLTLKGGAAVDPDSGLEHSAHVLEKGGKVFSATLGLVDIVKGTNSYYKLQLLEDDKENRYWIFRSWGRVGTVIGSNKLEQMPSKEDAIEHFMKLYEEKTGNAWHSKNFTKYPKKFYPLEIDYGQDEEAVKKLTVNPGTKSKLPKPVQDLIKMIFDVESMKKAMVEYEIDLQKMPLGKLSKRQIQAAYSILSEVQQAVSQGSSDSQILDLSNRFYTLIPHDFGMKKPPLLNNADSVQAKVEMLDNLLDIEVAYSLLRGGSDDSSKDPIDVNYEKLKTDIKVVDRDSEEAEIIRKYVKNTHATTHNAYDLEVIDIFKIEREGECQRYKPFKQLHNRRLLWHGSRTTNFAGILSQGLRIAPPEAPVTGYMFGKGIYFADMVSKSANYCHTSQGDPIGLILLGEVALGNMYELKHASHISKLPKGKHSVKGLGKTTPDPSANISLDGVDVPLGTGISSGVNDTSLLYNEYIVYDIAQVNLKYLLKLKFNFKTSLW

For `COc1cc(/C=N/NC(N)=S)c(Br)c(Br)c1OC`, in series [1], the Vd stood at 6.1 L/kg. In addition, the inhibition entry in series [2] and in series [16] was “Active” each time. The IC50 with SK-OV-3 [3] is 2.39 µM; in series [6], 0.0295 µM; in the series on L02, 13.3 µM; in the series on Bel-7402, 5.45 µM; in the series on Caco-2 it was 20.5 µM. In addition, the Activity entry in series [4], in [5], in series [7] and in [10] was “Non-Toxic” in each case. Also, the result with SK-OV-3 [8], with SK-OV-3 [9], with SK-OV-3 [11], in the series with SK-OV-3 [15], with SK-OV-3 [17] and with SK-OV-3 [21] was Active. For the same compound, in series [12], the LD50 at 336 h amounted to 1000 mg/kg. In series [13], this compound had an AUC of 0.886 µM·h. Also, the half-life in series [14] was 2.6 h. Moreover, in series [18], the peak level (Cmax) was 19.9 nM. Besides, the Tmax in [19] stood at 2.5 h. For the same compound, in series [20], the clearance was 88.7 mL/min/kg.
